The subject of one test is HeLa. Description: Antiproliferative activity against human HeLa cells after 48 hrs by MTT assay relative to control. It is filed as functional, cell-based. In a few lines:
(§1)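 Cells (HeLa cervical or MCF7/AZ breast adenocarcinoma) exposed to test agents 48 h; mixtures at final 100 μM, individual isomers at final 100, 50 and 5 μM. Viability read by MTT (mitochondrial dehydrogenase activity), expressed as % remaining viability vs DMSO control. Two independent experiments, each in 4 replicates; mean ± SD.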
A general note: Formazan colour is commonly taken as a measure of viable cells.

The test system of test [1] is Jurkat. Description: Induction of apoptosis in human Jurkat cells assessed as viable cells at 50 uM after 48 hrs by flow cytometry relative to control. It is filed as functional. Conditions: read-out: Activity. The gist of the method: (§2)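 Jurkat T-cell leukemia cells treated 48 h with test agents at 50 μM (podophyllotoxin reference at 5 μM). Flow cytometric annexin-V/propidium iodide staining scored % apoptotic cells and % live cells, each relative to DMSO control. Two independent experiments, each in 3 replicates; mean ± SD.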
(In general: Flow cytometry measures light scatter and fluorescence of single cells or particles in a stream.)

Another test deals with MCF7/AZ. Description: Antiproliferative activity against human MCF7/AZ cells after 48 hrs by MTT assay relative to control. It is filed as functional, cell-based. The gist of the method:
as §1

Test [2] has as its system Jurkat. Description: Induction of apoptosis in human Jurkat cells after 48 hrs at 50 uM by flow cytometry relative to control. It is filed as functional. In a few lines:
as §2

Test [3] relates to Jurkat. Description: Growth inhibition of human Jurkat cells assessed as decrease in cell count at 50 uM by Trypan blue dye exclusion method. The test is classed as functional, cell-based.
Test [4] concerns Jurkat. Description: Growth inhibition of human Jurkat cells at 50 uM by Trypan blue dye exclusion method. It is filed as functional, cell-based.
For test [5], the system named is Jurkat. Description: Induction of apoptosis in human Jurkat cells after 48 hrs at 5 uM by flow cytometry relative to control. It is filed as functional. The gist of the method:
(§3)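 Jurkat human T-cell leukemia cells were exposed to compound for 48 h and then stained with annexin-V/propidium iodide for flow cytometry. Apoptotic and live cell percentages are expressed relative to a DMSO control. Values are mean ± SD from two independent experiments, each run in 3 replicates.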

Test [6] deals with Jurkat. Description: Induction of apoptosis in human Jurkat cells assessed as viable cells at 5 uM after 48 hrs by flow cytometry relative to control. The test is classed as functional. Conditions: read-out: Activity. In a few lines:
as §3

Calls of active or inactive are those of the source. The rule behind the calls is not given here.

As to `Cc1ccc(S(=O)(=O)N2C(N)=C(C#N)[C@@H](c3ccccc3)[C@H]2C(=O)c2ccc(Br)cc2)cc1` (relative stereo), the result in the test on HeLa, in the test with MCF7/AZ and with Jurkat [3] was Active. In addition, the viability at 50 µM in the test on Jurkat [1] was 56%. This compound came in with an Activity in the test with Jurkat [2] of 30%.
Turning to `COc1ccc(S(=O)(=O)N2C(N)=C(C#N)[C@@H](c3ccccc3)[C@H]2C(=O)c2ccc(Br)cc2)cc1` (relative stereo), the result with HeLa and in the test with MCF7/AZ was Active.
`Cc1ccc(S(=O)(=O)N2C(N)=C(C#N)[C@@H](c3ccccc3)[C@@H]2C(=O)c2ccc(Br)cc2)cc1` (relative stereo): the result in the test with Jurkat [4], in the test on HeLa and with MCF7/AZ was Active. The viability at 50 µM with Jurkat [1] came to 96%. The same compound gave an Activity with Jurkat [2] of 3%.
Consider `COc1cc([C@@H]2c3cc4c(cc3[C@H](O)[C@H]3COC(=O)[C@H]23)OCO4)cc(OC)c1OC` [PODOFILOX], for which the Activity with Jurkat [5] is reported as 63%. Also, the viability at 5 µM in the test on Jurkat [6] was 22%.
As for `COc1ccc(S(=O)(=O)N2C(N)=C(C#N)[C@@H](c3ccccc3)[C@@H]2C(=O)c2ccc(Br)cc2)cc1` (relative stereo), the result in the test with HeLa and with MCF7/AZ was Active.

The values are drawn from ChEMBL document CHEMBL1143867, “Novel three-component synthesis and antiproliferative properties of diversely functionalized pyrrolines” (2008).
